Measurements: ChEMBL document CHEMBL2163334, “Discovery of highly potent and selective pan-Aurora kinase inhibitors with enhanced in vivo antitumor therapeutic index” (J Med Chem, 2012)

Assays:
[1] = biological target: Aurora kinase B (Homo sapiens, UniProt Q96GD4); assay: Binding affinity to Aurora kinase B catalytic domain by competition binding assay
[2] = Clearance in athymic Nu/Nu rat at 15 mg/kg, iv administered using TPPW as vehicle; type: ADME, organism-based; set-up: dose 15 mg/kg, route intravenous; settings: in vivo
Summary of the method: (§1)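 Plasma from K3 EDTA blood at 5, 15, 30 min, 1, 2, 4, 6, 24 h; acetonitrile extraction with internal standard, LC-MS/MS on C8 column, 5-95% ACN gradient with 0.05% formic acid.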

[3] = tested on: HCT-116; assay: Antitumor activity against human HCT116 cells xenografted in athymic nude rat assessed as tumor growth inhibition at 5 mg/kg, iv administered every other day from day 10 post tumor-injection for 3 weeks relative to vehicle treated control; type: functional; settings: read-out: TGI
Summary of the method: (§2)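 Subcutaneous flank HCT-116 xenografts in nude rats; at Day 1 groups of 10 with mean tumor 301-306 mm³. Tail-vein iv in TPPW (2% Tween-80, 5% propylene glycol, 10% PG-400, 83% water) at 10 mL/kg, weight-adjusted: days 1,3,5,8,10,12,15,17,19 or days 1-4, 8-11, 15-18. Irinotecan control 100 mg/kg ip weekly ×3.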

[4] = Half life in Nu/Nu rat at 50 mg/kg, iv administered using TPPW as vehicle; type: ADME, organism-based; set-up: dose 50 mg/kg, route intravenous; settings: in vivo; summary of the method: as §1
[5] = biological target: T1, Aurora kinase A (Homo sapiens, UniProt O14965); assay: Inhibition of Aurora kinase A autophosphorylation in human HEK293 cells after 2 hrs by phosphor antibody readout assay; type: cell-based
T1 sequence (O14965 whole entry): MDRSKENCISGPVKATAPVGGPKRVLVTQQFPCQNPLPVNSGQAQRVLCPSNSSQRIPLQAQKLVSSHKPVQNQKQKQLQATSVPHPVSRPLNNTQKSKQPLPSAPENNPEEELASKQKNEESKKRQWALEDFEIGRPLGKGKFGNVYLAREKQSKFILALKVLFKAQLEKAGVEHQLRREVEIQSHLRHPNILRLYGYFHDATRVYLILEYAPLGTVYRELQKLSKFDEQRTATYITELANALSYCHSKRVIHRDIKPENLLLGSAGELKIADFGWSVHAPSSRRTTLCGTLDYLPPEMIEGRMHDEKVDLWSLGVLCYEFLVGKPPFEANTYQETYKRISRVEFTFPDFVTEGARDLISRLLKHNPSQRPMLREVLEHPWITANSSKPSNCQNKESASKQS

[6] = tested on: HCT-116; assay: Antitumor activity against human HCT116 cells xenografted in athymic nude rat assessed as tumor growth inhibition at 20 mg/kg, iv administered every other day from day 10 post tumor-injection for 3 weeks relative to vehicle treated control; type: functional; settings: read-out: TGI; summary of the method: as §2
[7] = AUC (0 to infinity) in Nu/Nu rat at 5 mg/kg, iv administered using TPPW as vehicle; type: ADME, organism-based; set-up: dose 5 mg/kg, route intravenous, time infinity; settings: plasma; summary of the method: as §1
[8] = Volume of distribution in Nu/Nu rat at 50 mg/kg, iv administered using TPPW as vehicle; type: ADME, organism-based; set-up: dose 50 mg/kg, route intravenous; settings: in vivo; summary of the method: as §1
[9] = biological target: T2, Aurora kinase C (Homo sapiens, UniProt Q9UQB9); assay: Binding affinity to Aurora kinase C
T2 sequence (Q9UQB9 whole entry): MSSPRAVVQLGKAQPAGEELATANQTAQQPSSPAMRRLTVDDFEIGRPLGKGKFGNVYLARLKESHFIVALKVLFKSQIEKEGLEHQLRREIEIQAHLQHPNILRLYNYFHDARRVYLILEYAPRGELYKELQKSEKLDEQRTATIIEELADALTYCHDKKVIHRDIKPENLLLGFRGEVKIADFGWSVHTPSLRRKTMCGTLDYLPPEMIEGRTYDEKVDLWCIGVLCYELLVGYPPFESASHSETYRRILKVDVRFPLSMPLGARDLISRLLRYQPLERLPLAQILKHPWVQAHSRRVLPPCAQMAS

Sequence of Aurora kinase B (Q96GD4 whole entry, the tested form may be a part): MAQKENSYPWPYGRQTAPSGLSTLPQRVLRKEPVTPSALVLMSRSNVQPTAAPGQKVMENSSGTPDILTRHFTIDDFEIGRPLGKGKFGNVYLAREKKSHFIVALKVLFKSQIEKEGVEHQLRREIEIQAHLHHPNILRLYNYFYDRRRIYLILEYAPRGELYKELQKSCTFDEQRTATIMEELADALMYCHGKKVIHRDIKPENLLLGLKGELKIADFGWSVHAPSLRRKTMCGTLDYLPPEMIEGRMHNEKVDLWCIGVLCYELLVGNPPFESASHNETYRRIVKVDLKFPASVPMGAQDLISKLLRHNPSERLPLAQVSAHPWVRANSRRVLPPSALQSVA

Question: What does the source list for `Cc1cc(Nc2nc(Sc3ccc(NC(=O)CN4CC[C@@H](C(=O)N5CCC(F)(F)C5)C4)cc3)nn3cccc23)n[nH]1`?
Answer: Kd [1]: 1.7 nM; clearance [2]: 12.5 mL/min/kg; inhibition in vivo at 5 mg/kg [3]: 45%; half-life [4]: 2.9 h; IC50 [5]: 1 nM; inhibition in vivo at 20 mg/kg [6]: 85%; AUC(0-inf) [7]: 7.7 µM·h; Vd [8]: 0.62 L/kg; Kd [9]: < 10 nM
